In brackets after ≈: the same amount, converted by molar mass.
Assays:
Assay type in all cases: functional
Saccharomyces cerevisiae [1] = test: Antifungal activity against Saccharomyces cerevisiae after 5 days by broth microdilution method; details: 120 h
Rhodotorula mucilaginosa [2] = test: Antifungal activity against Rhodotorula mucilaginosa after 7 days by Etest; details: 168 h
Rhodotorula mucilaginosa [3] = test: Antifungal activity against Rhodotorula mucilaginosa after 7 days by broth microdilution method; details: 168 h
Magnusiomyces capitatus [4] = test: Antifungal activity against Dipodascus capitatus after 3 days by broth microdilution method; details: 72 h
Magnusiomyces capitatus [5] = test: Antifungal activity against Dipodascus capitatus after 4 days by Etest; details: 96 h
Magnusiomyces capitatus [6] = test: Antifungal activity against Dipodascus capitatus after 48 hrs by broth microdilution method
Summary of the method: (§1)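 CLSI M27-A3 broth microdilution. Isolates were identified by ITS1-5.8S-ITS2 sequencing, kept at −70°C in sterile water, and revived on potato dextrose or Sabouraud agar. Drug ranges in wells were 0.015–16 or 0.125–128 μg/ml, depending on the agent. Plates were incubated at 35°C and MICs read visually at 48 h. QC strains were C. krusei ATCC 6258 and C. parapsilosis ATCC 22019.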

Magnusiomyces capitatus [7] = test: Antifungal activity against Dipodascus capitatus after 48 hrs by Etest
Summary of the method: (§2)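 Etest on 2% glucose-RPMI agar. Yeast suspensions were swabbed across the plates and strips applied, then incubated at 35°C for 48 h. MIC was the lowest concentration where the elliptical inhibition zone border met the strip scale. Each reading was raised to the next 2-fold dilution on the CLSI scale and converted to log2. Isolates were revived from −70°C stocks on potato dextrose or Sabouraud agar.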

Rhodotorula mucilaginosa [8] = test: Antifungal activity against Rhodotorula mucilaginosa after 48 hrs by broth microdilution method; summary of the method: as §1
Rhodotorula mucilaginosa [9] = test: Antifungal activity against Rhodotorula mucilaginosa after 48 hrs by Etest; summary of the method: as §2
Saccharomyces cerevisiae [10] = test: Antifungal activity against Saccharomyces cerevisiae after 48 hrs by broth microdilution method; summary of the method: as §1
Saccharomyces cerevisiae [11] = test: Antifungal activity against Saccharomyces cerevisiae after 48 hrs by Etest; summary of the method: as §2
[12] = system: Cutaneotrichosporon mucoides; test: Antifungal activity against Trichosporon mucoides after 48 hrs by broth microdilution method; summary of the method: as §1
[13] = system: Cutaneotrichosporon mucoides; test: Antifungal activity against Trichosporon mucoides after 48 hrs by Etest; summary of the method: as §2
Trichosporon inkin [14] = test: Antifungal activity against Trichosporon inkin after 48 hrs by broth microdilution method; summary of the method: as §1
Trichosporon inkin [15] = test: Antifungal activity against Trichosporon inkin after 48 hrs by Etest; summary of the method: as §2
[16] = Antifungal activity against Trichosporon jirovecii after 48 hrs by broth microdilution method; details: Cutaneotrichosporon jirovecii; summary of the method: as §1
[17] = Antifungal activity against Trichosporon jirovecii after 48 hrs by Etest; details: Cutaneotrichosporon jirovecii; summary of the method: as §2
[18] = Antifungal activity against Trichosporon domesticum after 48 hrs by broth microdilution method; details: Apiotrichum domesticum; summary of the method: as §1
[19] = Antifungal activity against Trichosporon domesticum after 48 hrs by Etest; details: Apiotrichum domesticum; summary of the method: as §2
Trichosporon asahii [20] = test: Antifungal activity against Trichosporon asahii after 48 hrs by broth microdilution method; summary of the method: as §1
Trichosporon asahii [21] = test: Antifungal activity against Trichosporon asahii after 48 hrs by Etest; summary of the method: as §2
[22] = system: Cutaneotrichosporon mucoides; test: Antifungal activity against Trichosporon mucoides assessed as percent susceptible isolates after 48 hrs by broth microdilution method
Summary of the method: (§3)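 Broth microdilution MICs (CLSI, 35°C, visual read at 48 h) were sorted into categories using CLSI M27-A3 triazole breakpoints. Susceptible was ≤1 or ≤8 μg/ml, SDD was 2 or 16–32 μg/ml, and resistant was ≥4 or ≥64 μg/ml, depending on the agent. Each category is the percentage of isolates falling in it.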

[23] = system: Cutaneotrichosporon mucoides; test: Antifungal activity against Trichosporon mucoides assessed as percent susceptible/dose-dependent isolates after 48 hrs by broth microdilution method; summary of the method: as §3
Trichosporon [24] = test: Antifungal activity against Trichosporon sp. after 3 days by broth microdilution method; details: 72 h
Trichosporon [25] = test: Antifungal activity against Trichosporon sp. after 4 days by Etest; details: 96 h

Compound: CC[C@@H]([C@H](C)O)n1ncn(-c2ccc(N3CCN(c4ccc(OC[C@@H]5CO[C@@](Cn6cncn6)(c6ccc(F)cc6F)C5)cc4)CC3)cc2)c1=O [POSACONAZOLE]
- MIC50 (Saccharomyces cerevisiae [1]): 1 µg/mL (≈ 1.43 µM)
- MIC90 (Saccharomyces cerevisiae [1]): 2 µg/mL (≈ 2.85 µM)
- MIC (Rhodotorula mucilaginosa [2]): > 16 µg/mL
- MIC50 (Rhodotorula mucilaginosa [2]): > 16 µg/mL
- MIC90 (Rhodotorula mucilaginosa [2]): > 16 µg/mL
- MIC50 (Rhodotorula mucilaginosa [3]): 1 µg/mL (≈ 1.43 µM)
- MIC90 (Rhodotorula mucilaginosa [3]): 8 µg/mL (≈ 11.4 µM)
- MIC50 (Magnusiomyces capitatus [4]): 0.125 µg/mL (≈ 0.178 µM)
- MIC90 (Magnusiomyces capitatus [4]): 0.5 µg/mL (≈ 0.713 µM)
- MIC50 (Magnusiomyces capitatus [5]): 0.06 µg/mL (≈ 0.0856 µM)
- MIC90 (Magnusiomyces capitatus [5]): 0.5 µg/mL (≈ 0.713 µM)
- MIC50 (Magnusiomyces capitatus [6]): 0.125 µg/mL (≈ 0.178 µM)
- MIC90 (Magnusiomyces capitatus [6]): 0.5 µg/mL (≈ 0.713 µM)
- MIC50 (Magnusiomyces capitatus [7]): 0.06 µg/mL (≈ 0.0856 µM)
- MIC90 (Magnusiomyces capitatus [7]): 0.5 µg/mL (≈ 0.713 µM)
- MIC50 (Rhodotorula mucilaginosa [8]): 1 µg/mL (≈ 1.43 µM)
- MIC90 (Rhodotorula mucilaginosa [8]): 8 µg/mL (≈ 11.4 µM)
- MIC (Rhodotorula mucilaginosa [9]): > 16 µg/mL
- MIC50 (Rhodotorula mucilaginosa [9]): > 16 µg/mL
- MIC90 (Rhodotorula mucilaginosa [9]): > 16 µg/mL
- MIC50 (Saccharomyces cerevisiae [10]): 1 µg/mL (≈ 1.43 µM)
- MIC90 (Saccharomyces cerevisiae [10]): 2 µg/mL (≈ 2.85 µM)
- MIC50 (Saccharomyces cerevisiae [11]): 2 µg/mL (≈ 2.85 µM)
- MIC90 (Saccharomyces cerevisiae [11]): > 16 µg/mL
- MIC50 [12]: 0.125 µg/mL (≈ 0.178 µM)
- MIC90 [12]: 0.25 µg/mL (≈ 0.357 µM)
- MIC50 [13]: 0.125 µg/mL (≈ 0.178 µM)
- MIC90 [13]: 0.5 µg/mL (≈ 0.713 µM)
- MIC50 (Trichosporon inkin [14]): 0.125 µg/mL (≈ 0.178 µM)
- MIC90 (Trichosporon inkin [14]): 0.25 µg/mL (≈ 0.357 µM)
- MIC50 (Trichosporon inkin [15]): 0.125 µg/mL (≈ 0.178 µM)
- MIC90 (Trichosporon inkin [15]): 0.5 µg/mL (≈ 0.713 µM)
- MIC50 [16]: 0.125 µg/mL (≈ 0.178 µM)
- MIC90 [16]: 0.25 µg/mL (≈ 0.357 µM)
- MIC50 [17]: 0.125 µg/mL (≈ 0.178 µM)
- MIC90 [17]: 0.5 µg/mL (≈ 0.713 µM)
- MIC50 [18]: 0.125 µg/mL (≈ 0.178 µM)
- MIC90 [18]: 0.25 µg/mL (≈ 0.357 µM)
- MIC50 [19]: 0.125 µg/mL (≈ 0.178 µM)
- MIC90 [19]: 0.5 µg/mL (≈ 0.713 µM)
- MIC50 (Trichosporon asahii [20]): 0.125 µg/mL (≈ 0.178 µM)
- MIC90 (Trichosporon asahii [20]): 0.25 µg/mL (≈ 0.357 µM)
- MIC50 (Trichosporon asahii [21]): 0.125 µg/mL (≈ 0.178 µM)
- MIC90 (Trichosporon asahii [21]): 0.5 µg/mL (≈ 0.713 µM)
- MIC50 [22]: 0.125 µg/mL (≈ 0.178 µM)
- MIC90 [22]: 0.25 µg/mL (≈ 0.357 µM)
- MIC50 [23]: 0.125 µg/mL (≈ 0.178 µM)
- MIC90 [23]: 0.25 µg/mL (≈ 0.357 µM)
- MIC50 (Trichosporon [24]): 0.125 µg/mL (≈ 0.178 µM)
- MIC90 (Trichosporon [24]): 0.25 µg/mL (≈ 0.357 µM)
- MIC50 (Trichosporon [25]): 0.125 µg/mL (≈ 0.178 µM)
- MIC90 (Trichosporon [25]): 0.5 µg/mL (≈ 0.713 µM)

Compound: C[C@@H](c1ncncc1F)[C@](O)(Cn1cncn1)c1ccc(F)cc1F [VORICONAZOLE]
- MIC50 (Saccharomyces cerevisiae [1]): 0.125 µg/mL (≈ 0.358 µM)
- MIC90 (Saccharomyces cerevisiae [1]): 0.25 µg/mL (≈ 0.716 µM)
- MIC50 (Rhodotorula mucilaginosa [2]): > 16 µg/mL
- MIC90 (Rhodotorula mucilaginosa [2]): > 16 µg/mL
- MIC50 (Rhodotorula mucilaginosa [3]): 2 µg/mL (≈ 5.73 µM)
- MIC90 (Rhodotorula mucilaginosa [3]): 8 µg/mL (≈ 22.9 µM)
- MIC50 (Magnusiomyces capitatus [4]): 0.06 µg/mL (≈ 0.172 µM)
- MIC90 (Magnusiomyces capitatus [4]): 0.25 µg/mL (≈ 0.716 µM)
- MIC50 (Magnusiomyces capitatus [5]): 0.03 µg/mL (≈ 0.0859 µM)
- MIC90 (Magnusiomyces capitatus [5]): 0.06 µg/mL (≈ 0.172 µM)
- MIC50 (Magnusiomyces capitatus [6]): 0.06 µg/mL (≈ 0.172 µM)
- MIC90 (Magnusiomyces capitatus [6]): 0.25 µg/mL (≈ 0.716 µM)
- MIC50 (Magnusiomyces capitatus [7]): 0.03 µg/mL (≈ 0.0859 µM)
- MIC90 (Magnusiomyces capitatus [7]): 0.06 µg/mL (≈ 0.172 µM)
- MIC50 (Rhodotorula mucilaginosa [8]): 2 µg/mL (≈ 5.73 µM)
- MIC90 (Rhodotorula mucilaginosa [8]): 8 µg/mL (≈ 22.9 µM)
- MIC50 (Rhodotorula mucilaginosa [9]): > 16 µg/mL
- MIC90 (Rhodotorula mucilaginosa [9]): > 16 µg/mL
- MIC50 (Saccharomyces cerevisiae [10]): 0.125 µg/mL (≈ 0.358 µM)
- MIC90 (Saccharomyces cerevisiae [10]): 0.25 µg/mL (≈ 0.716 µM)
- MIC50 (Saccharomyces cerevisiae [11]): 0.03 µg/mL (≈ 0.0859 µM)
- MIC90 (Saccharomyces cerevisiae [11]): 0.125 µg/mL (≈ 0.358 µM)
- MIC50 [12]: 0.06 µg/mL (≈ 0.172 µM)
- MIC90 [12]: 0.25 µg/mL (≈ 0.716 µM)
- MIC50 [13]: 0.03 µg/mL (≈ 0.0859 µM)
- MIC90 [13]: 0.125 µg/mL (≈ 0.358 µM)
- MIC50 (Trichosporon inkin [14]): 0.06 µg/mL (≈ 0.172 µM)
- MIC90 (Trichosporon inkin [14]): 0.25 µg/mL (≈ 0.716 µM)
- MIC50 (Trichosporon inkin [15]): 0.03 µg/mL (≈ 0.0859 µM)
- MIC90 (Trichosporon inkin [15]): 0.125 µg/mL (≈ 0.358 µM)
- MIC50 [16]: 0.06 µg/mL (≈ 0.172 µM)
- MIC90 [16]: 0.25 µg/mL (≈ 0.716 µM)
- MIC50 [17]: 0.03 µg/mL (≈ 0.0859 µM)
- MIC90 [17]: 0.125 µg/mL (≈ 0.358 µM)
- MIC50 [18]: 0.06 µg/mL (≈ 0.172 µM)
- MIC90 [18]: 0.25 µg/mL (≈ 0.716 µM)
- MIC50 [19]: 0.03 µg/mL (≈ 0.0859 µM)
- MIC90 [19]: 0.125 µg/mL (≈ 0.358 µM)
- MIC50 (Trichosporon asahii [20]): 0.06 µg/mL (≈ 0.172 µM)
- MIC90 (Trichosporon asahii [20]): 0.25 µg/mL (≈ 0.716 µM)
- MIC50 (Trichosporon asahii [21]): 0.03 µg/mL (≈ 0.0859 µM)
- MIC90 (Trichosporon asahii [21]): 0.125 µg/mL (≈ 0.358 µM)
- MIC50 [22]: 0.06 µg/mL (≈ 0.172 µM)
- MIC90 [22]: 0.25 µg/mL (≈ 0.716 µM)
- MIC50 [23]: 0.06 µg/mL (≈ 0.172 µM)
- MIC90 [23]: 0.25 µg/mL (≈ 0.716 µM)
- MIC50 (Trichosporon [24]): 0.06 µg/mL (≈ 0.172 µM)
- MIC90 (Trichosporon [24]): 0.25 µg/mL (≈ 0.716 µM)
- MIC50 (Trichosporon [25]): 0.03 µg/mL (≈ 0.0859 µM)
- MIC90 (Trichosporon [25]): 0.125 µg/mL (≈ 0.358 µM)
